Measurements taken from ChEMBL document CHEMBL1130097, “Synthesis and anti-HIV-1 activity of a series of 1-alkoxy-5-alkyl-6-(arylthio)uracils” (J Med Chem, 1997).
pEC50, pIC50: −log10 of the molar value.

Tests used:
[1] = test system: Human immunodeficiency virus 1; test: Concentration required to achieve 50% protection of CEM-SS cells against the cytopathic effect of HIV-1.; format: functional, organism-based; conditions: Human immunodeficiency virus 1, CEM-SS
[2] = (§1) Selectivity Index measured as ratio of CC50 to that of EC50.; format: functional, CCRF-CEM
CEM-SS [3] = test: Cytotoxic concentration required to reduce the viability of mock infected CEM-SS cells by 50%.; format: functional; conditions: Homo sapiens
CCRF-CEM [4] = test: Cytotoxic concentration for inhibition of […] replication in CEM cells.; format: functional; conditions: Homo sapiens
CCRF-CEM [5] = test: Effective concentration for inhibition of […] replication in CEM cells.; format: functional, cell-based; conditions: Homo sapiens
[6] = Cytotoxic concentration for inhibition of HIV-1 replication in human peripheral Blood mononuclear cells.(PBMCs); format: functional
[7] = Selectivity Index measured as ratio of CC50 to that of EC50 in PBMCs; format: functional
Outline: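 HIV-1 (HTLV-IIIB) in PHA-stimulated PBMCs from healthy seronegative donors. Cells were infected at MOI 0.01 for 2 h, washed, then grown with compound in RPMI 1640 with IL-2 and 10% FBS at 37 °C. Cultures were split 1:2 with fresh compound on days 4 and 8. p24 was read by ELISA on day 12. Cytotoxicity was measured by [3H]thymidine incorporation. SI = CC50/EC50, means of two independent experiments in duplicate.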

[8] = Effective concentration for inhibition of HIV-1 replication in human peripheral Blood mononuclear cells.(PBMCs); format: functional
Outline: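 PBMCs from healthy seronegative donors were isolated on Ficoll-Hypaque and stimulated 24 h with PHA (10 μg/mL). Cells at 1×10^6 cells/mL were infected with HIV-1 HTLV-IIIB at MOI 0.01, with 2-h adsorption followed by three washes. Culture was in RPMI 1640 with IL-2 (2 U/mL) and 10% FBS with compound at 37 °C, split 1:2 with fresh drug on days 4 and 8. On day 12, supernatant p24 was measured by ELISA in triplicate. […] Means of two independent experiments run in duplicate.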

CEM-SS [9] = test: Cytotoxic concentration required to reduce the viability of mock infected CEM-SS by 50%.; format: functional; conditions: Homo sapiens
[10] = test system: Avian myeloblastosis virus; test: Inhibitory effect on recombinant AMV reverse transcriptase; format: functional
Outline: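 Recombinant RT (0.05 unit of HIV-1, AMV or Mo-MuLV) in 50 mM Tris-HCl pH 7.8, 50 mM KCl, 30 mM MgCl2, 1 mM DTT and 0.01% Triton X-100. Template poly r(A)d(T)12-18 (5.0 μg) with 0.5 μCi [3H]dTTP. Compound added in DMSO (final below 1%), 1 h at 37 °C. Reaction stopped with cold 20% TCA and precipitate counted. […] Means of at least three independent experiments run in duplicate.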

CEM-V [11] = test: Cytotoxic concentration required to reduce the viability of mock-infected CEM-V cells by 50%; format: functional; conditions: Homo sapiens
CEM-V [12] = test: Inhibition of HIV-1 replication in CEM-V cells; format: functional, cell-based; conditions: Homo sapiens
[13] = as §1; format: functional
[14] = test system: Avian myeloblastosis virus; test: Inhibitory effect on recombinant AMV reverse transcriptase (Avian Myeloblastosis Virus, AMV); format: functional
Outline: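 Recombinant RT (0.05 unit each of HIV-1, AMV or Mo-MuLV enzyme) in 50 mM Tris-HCl pH 7.8, 50 mM KCl, 30 mM MgCl2, 1 mM DTT, 0.01% Triton X-100, with poly r(A)d(T)12-18 template and [3H]dTTP. Compounds added from DMSO (final below 1%), 1 h at 37 °C. Stopped with cold 20% TCA; precipitate counted.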

| SMILES | pEC50 [1] | Selectivity index [2] | CC50 (CEM-SS [3]) [µM] | further results |
| --- | --- | --- | --- | --- |
| CCc1c(Sc2cc(C)cc(C)c2)n(OCCOC)c(=O)[nH]c1=O | 5.71 | 69 | 136 |  |
| Nc1ccn([C@H]2CC[C@@H](CO)O2)c(=O)n1 [ZALCITABINE] | 6.72 | >53 | > 10 |  |
| Cc1cccc(Sc2c(C(C)C)c(=O)[nH]c(=O)n2OCCCO)c1 | 5.33 | 28 | 118 |  |
| CCCOn1c(Sc2cc(F)cc(F)c2)c(C(C)C)c(=O)[nH]c1=O | 5.62 | >84 | > 200 |  |
| CC(C)c1c(Sc2cccc(F)c2)n(OCCCO)c(=O)[nH]c1=O |  |  | 3.4 |  |
| Cc1cc(C)cc(Sc2c(C(C)C)c(=O)[nH]c(=O)n2OCCc2ccccc2)c1 | 6.31 | 31 | 15 |  |
| Cc1cc(C)cc(Sc2c(C)c(=O)[nH]c(=O)n2OCc2ccccc2)c1 | 5.00 | >20 | > 200 |  |
| Cc1cc(C)cc(Sc2c(C3CC3)c(=O)[nH]c(=O)n2OCc2ccccc2)c1 | 4.80 | >13 | > 200 |  |
| CC(C)c1c(Sc2ccccc2)n(OCCCO)c(=O)[nH]c1=O | 4.72 | 8.9 | 170 |  |
| Cc1cc(C)cc(Sc2c(C3CC3)c(=O)[nH]c(=O)n2OCCCO)c1 | 4.82 | 8.5 | 128 |  |
| Cc1c(Sc2ccccc2)n(COCCO)c(=O)[nH]c1=O [HEPT] |  | 48 |  | CC50 (CCRF-CEM [4]): 400 µM; pEC50 (CCRF-CEM [5]): 5.08 |
| CCCc1c(Sc2cc(C)cc(C)c2)n(OCCCO)c(=O)[nH]c1=O | 5.09 | 13 | 107 |  |
| CCCc1c(Sc2cc(C)cc(C)c2)n(OCCc2ccccc2)c(=O)[nH]c1=O | 6.15 | 41 | 29 |  |
| CC(C)c1c(Sc2cc(F)cc(F)c2)n(OCCCO)c(=O)[nH]c1=O | 5.12 | 20 | 150 |  |
| CCCCOn1c(Sc2cc(C)cc(C)c2)c(CC)c(=O)[nH]c1=O | 6.01 | 41 | 40 |  |
| CCCOn1c(Sc2cc(C)cc(C)c2)c(CC)c(=O)[nH]c1=O | 6.46 | 154 | 54 |  |
| Cc1cc(C)cc(Sc2c(C)c(=O)[nH]c(=O)n2OCCCO)c1 | 5.26 | 25 | 140 |  |
| CCCOn1c(Sc2ccccc2C)c(C(C)C)c(=O)[nH]c1=O | 4.86 | 2.9 | 41 |  |
| Cc1cc(C)cc(Sc2c(C(C)C)c(=O)[nH]c(=O)n2OCCCO)c1 | 6.72 | 395 | 75 |  |
| Cc1cc(C)cc(Sc2c(C(C)C)c(=O)[nH]c(=O)n2OCCOc2ccccc2)c1 | 6.34 | 35 | 16 |  |
| CCCOn1c(Sc2cc(C)cc(C)c2)c(CCC)c(=O)[nH]c1=O | 5.59 | 18 | 45 |  |

| SMILES | pEC50 [1] | Selectivity index [2] | CC50 (CEM-SS [3]) [µM] | further results |
| --- | --- | --- | --- | --- |
| Cc1cn([C@H]2C[C@H](N=[N+]=[N-])[C@@H](CO)O2)c(=O)[nH]c1=O [ZIDOVUDINE] | 8.35 | >220 | > 1 | CC50 [6]: 149 µM; Selectivity index [7]: 16556; pEC50 [8]: 8.05 |
| CCCOn1c(Sc2cccc(C)c2)c(C(C)C)c(=O)[nH]c1=O | 6.01 | 41 | 40 |  |
| CCCOn1c(Sc2cccc(F)c2)c(C(C)C)c(=O)[nH]c1=O | 5.72 | 38 | 72 |  |
| CCCOn1c(Sc2ccccc2)c(C(C)C)c(=O)[nH]c1=O | 5.17 | 11 | 75 |  |
| CCCOn1c(Sc2cc(C)cc(C)c2)c(C2CC2)c(=O)[nH]c1=O | 5.21 | 4.9 | 30 |  |
| CCc1c(Sc2cc(C)cc(C)c2)n(OCCCO)c(=O)[nH]c1=O | 6.27 | 228 | 123 |  |
| Cc1cccc(CCOn2c(Sc3cc(C)cc(C)c3)c(C(C)C)c(=O)[nH]c2=O)c1 | 6.08 | 15 | 13 |  |
| Cc1cc(C)cc(Sc2c(C(C)C)c(=O)[nH]c(=O)n2OCc2ccccc2)c1 | 5.07 | 2.8 | 24 |  |
| Cc1cc(C)cc(Sc2c(C3CC3)c(=O)[nH]c(=O)n2OCCc2ccccc2)c1 | 5.22 | 7.1 | 43 |  |
| CCCCOn1c(Sc2cc(C)cc(C)c2)c(C(C)C)c(=O)[nH]c1=O | 6.38 | 71 | 30 |  |
| CCCOn1c(Sc2cc(C)cc(C)c2)c(C(C)C)c(=O)[nH]c1=O | 7.19 |  |  | CC50 [6]: 70 µM; CC50 (CEM-SS [9]): 33 µM; pIC50 [10]: < 4.00; pEC50 [8]: 6.82 |
| O=c1[nH]cnc2c1ncn2[C@H]1CC[C@@H](CO)O1 [DIDANOSINE] |  |  |  | CC50 (CEM-V [11]): > 10 µM; pEC50 (CEM-V [12]): 5.55; Selectivity index [13]: > 3.6 |
| CCc1c(Sc2cc(C)cc(C)c2)n(OCc2ccccc2)c(=O)[nH]c1=O | 5.24 | >35 | > 200 |  |
| CCCc1c(Sc2cc(C)cc(C)c2)n(OCc2ccccc2)c(=O)[nH]c1=O | 4.99 | 11 | 114 |  |
| O=C(O)P(=O)(O)O [FOSCARNET SODIUM] |  |  |  | pIC50 [14]: 5.03 |
| COCCOn1c(Sc2cc(C)cc(C)c2)c(C(C)C)c(=O)[nH]c1=O | 6.37 | 223 | 96 |  |
| CCCOn1c(Sc2ccc(C)cc2)c(C(C)C)c(=O)[nH]c1=O |  |  |  | CC50 (CEM-SS [9]): 69 µM |
| Cc1cc(C)cc(Sc2c(C)c(=O)[nH]c(=O)n2OCCc2ccccc2)c1 | 5.51 | >39 |  | CC50 (CEM-SS [9]): > 121 µM |
| CCCOn1c(Sc2cc(C)cc(C)c2)c(C)c(=O)[nH]c1=O | 6.03 | 69 | 64 |  |
| CCc1c(Sc2cc(C)cc(C)c2)n(OCCc2ccccc2)c(=O)[nH]c1=O | 6.34 | 78 | 36 |  |
